The source made the active and inactive calls. No cut-off for these calls is given here.
Legend:
D(2) dopamine receptor [1] = biological target: T1, D(2) dopamine receptor (Homo sapiens, UniProt P14416); assay: Inverse agonist activity at human D2LR expressed in CHO-K1 cells assessed as inhibition of basal activity by beta-galactosidase based beta-arrestin recruitment assay; type: cell-based
Method in brief: (§1)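 CHO-K1 cells expressing human D2L receptor, β-arrestin/β-galactosidase fragment-complementation assay. Cells plated 2500/well and grown 48 h at 37 °C. Test compounds given at 11 half-log points from 5 μM, 120 min at 37 °C. Detection reagent added and chemiluminescence read. Results given as % stimulation or inhibition of basal luminescence. Compounds counterscreened for β-gal inhibition.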

D(2) dopamine receptor [2] = biological target: T1, D(2) dopamine receptor; assay: Agonist activity at human D2LR expressed in CHO-K1 cells assessed as stimulation of basal activity by beta-galactosidase based beta-arrestin recruitment assay; type: cell-based; method in brief: as §1
D(3) dopamine receptor [3] = biological target: T2, D(3) dopamine receptor (Homo sapiens, UniProt P35462); assay: Antagonist activity against D3R in human U2OS cells assessed as inhibition of (+)-PD128907-induced beta-arrestin translocation by beta-galactosidase based beta-arrestin recruitment assay; type: cell-based
D(2) dopamine receptor [4] = biological target: T1, D(2) dopamine receptor; assay: Antagonist activity against human D2LR expressed in CHOK1 cells assessed as inhibition of pergolide-induced beta-arrestin translocation by beta-galactosidase based beta-arrestin recruitment assay; type: cell-based, CHO-K1
Homo sapiens [5] = species on record: Homo sapiens; assay: Selectivity index, ratio of IC50 for human D2LR to IC50 for human D3R by beta-galactosidase based beta-arrestin recruitment assay
D(3) dopamine receptor [6] = biological target: T2, D(3) dopamine receptor; assay: Displacement of [125I]IABN from human D3R expressed in HEK293 cell membranes by gamma counting method
D(2) dopamine receptor [7] = biological target: T1, D(2) dopamine receptor; assay: Displacement of [125I]IABN from human D2LR expressed in HEK293 cell membranes by gamma counting method
Homo sapiens [8] = species on record: Homo sapiens; assay: Selectivity index, ratio of Ki for human D2LR to Ki or human D3R
D(3) dopamine receptor [9] = biological target: T2, D(3) dopamine receptor; assay: Displacement of [125I]IABN from wild type human D3R expressed in HEK293 cell membranes by gamma counting method
Method in brief: (§2)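 Membranes from HEK 293 cells stably expressing receptor, prepared in 50 mM Tris-HCl pH 7.4/10 mM EDTA/150 mM NaCl and stored at −80 °C. […] Nonspecific binding defined with 2 μM (+)-butaclamol. Filtered, gamma counted. IC50 from single-site nonlinear regression, converted to Ki.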

D(2) dopamine receptor [10] = biological target: T1, D(2) dopamine receptor; assay: Displacement of [125I]IABN from wild type human D2R expressed in HEK293 cell membranes by gamma counting method
D(3) dopamine receptor [11] = biological target: T2, D(3) dopamine receptor; assay: Displacement of [125I]IABN from chimeric human D3 receptor possessing extracellular loop II of D2 receptor expressed in HEK293 cell membranes by gamma counting method; method in brief: as §2
D(2) dopamine receptor [12] = biological target: T1, D(2) dopamine receptor; assay: Displacement of [125I]IABN from chimeric human D2 receptor possessing extracellular loop II of D3 receptor expressed in HEK293 cell membranes by gamma counting method
D(3) dopamine receptor [13] = biological target: D(3) dopamine receptor (Homo sapiens, UniProt P35462, S182I); assay: Displacement of [125I]IABN from human D3R S182I mutant expressed in HEK293 cell membranes by gamma counting method; method in brief: as §2
D(3) dopamine receptor [14] = biological target: D(3) dopamine receptor (Homo sapiens, UniProt P35462, E90A); assay: Displacement of [125I]IABN from human D3R E90A mutant expressed in HEK293 cell membranes by gamma counting method; method in brief: as §2
D(3) dopamine receptor [15] = biological target: D(3) dopamine receptor (Homo sapiens, UniProt P35462, E90Q); assay: Displacement of [125I]IABN from human D3R E90Q mutant expressed in HEK293 cell membranes by gamma counting method; method in brief: as §2
D(2) dopamine receptor [16] = biological target: T1, D(2) dopamine receptor; assay: Agonist activity against human D2R expressed in HEK293 cells assessed as inhibition of forskolin-induced adenyl cyclase activity at 10 times Ki relative to quinpirole; type: functional, cell-based
Method in brief: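 Whole HEK 293 cells expressing human D2R, prelabelled with [2,8-3H]adenine for 75 min at 37 °C, then given 0.1 mM IBMX. […] Stopped with TCA. [3H]cAMP separated on Dowex/alumina. Inhibition normalized to 1 μM quinpirole. Mean ± SEM of ≥3 experiments.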

D(2) dopamine receptor [17] = biological target: T1, D(2) dopamine receptor; assay: Agonist activity at human D2R expressed in CHO cells assessed as stimulation of mitogenesis at 10 uM after 24 hrs by [3H]thymidine uptake assay relative to quinpirole; type: cell-based
Method in brief: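 CHOp-D2 cells grown 48–72 h, then serum-starved 24 h. Exposed to 10 μM compound in serum-free α-MEM for 24 h at 37 °C. Pulsed 2 h with 0.25 μCi [3H]thymidine, trypsinized, filtered and counted. Stimulation expressed relative to maximal quinpirole. Two independent experiments.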

D(2) dopamine receptor [18] = biological target: T1, D(2) dopamine receptor; assay: Antagonist activity against human D2R expressed in CHO cells assessed as inhibition of quinpirole-induced mitogenesis after 24 hrs by [3H]thymidine uptake assay; type: cell-based
Method in brief: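 Serum-starved CHOp-D2 or CHOp-D3 cells given serial dilutions of test compound plus quinpirole (30 nM final). Incubated at 37 °C for 24 h (D2) or 16 h (D3). Then 2 h [3H]thymidine pulse, filtration and counting.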

D(3) dopamine receptor [19] = biological target: T2, D(3) dopamine receptor; settings: CHO, 1 uM
D(2) dopamine receptor [20] = biological target: T1, D(2) dopamine receptor; settings: CHO, 1 uM
D(3) dopamine receptor [21] = biological target: T2, D(3) dopamine receptor; settings: CHO, 10 uM

T1 sequence (P14416 whole entry, the tested form may be a part): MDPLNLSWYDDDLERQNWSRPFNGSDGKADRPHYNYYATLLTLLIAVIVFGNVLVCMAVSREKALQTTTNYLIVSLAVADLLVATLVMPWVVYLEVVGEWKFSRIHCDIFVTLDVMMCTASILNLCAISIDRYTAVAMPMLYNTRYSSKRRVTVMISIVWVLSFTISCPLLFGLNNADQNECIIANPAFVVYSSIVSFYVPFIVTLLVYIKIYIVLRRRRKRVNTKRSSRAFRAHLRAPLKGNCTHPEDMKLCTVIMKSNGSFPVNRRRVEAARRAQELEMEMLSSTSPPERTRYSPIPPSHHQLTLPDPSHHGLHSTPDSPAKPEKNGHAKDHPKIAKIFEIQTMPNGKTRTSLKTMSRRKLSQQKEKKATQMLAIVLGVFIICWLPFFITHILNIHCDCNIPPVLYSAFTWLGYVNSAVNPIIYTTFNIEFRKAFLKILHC
T2 sequence (P35462 whole entry): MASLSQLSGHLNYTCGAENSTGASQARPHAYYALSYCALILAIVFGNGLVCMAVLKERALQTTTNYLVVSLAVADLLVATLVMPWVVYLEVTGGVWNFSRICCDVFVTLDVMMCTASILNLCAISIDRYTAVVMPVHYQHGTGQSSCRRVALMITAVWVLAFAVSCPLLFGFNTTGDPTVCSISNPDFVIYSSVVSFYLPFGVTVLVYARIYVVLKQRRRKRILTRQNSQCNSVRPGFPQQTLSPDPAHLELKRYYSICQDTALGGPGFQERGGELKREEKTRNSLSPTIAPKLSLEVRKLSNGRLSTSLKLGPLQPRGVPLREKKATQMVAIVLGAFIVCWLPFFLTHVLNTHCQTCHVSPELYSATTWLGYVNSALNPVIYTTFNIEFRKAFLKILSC
D(3) dopamine receptor (Homo sapiens, UniProt P35462, S182I), sequence (P35462 as listed by the source S182I): as the sequence (P35462 whole entry) above, with G9S, S182I counted along it
D(3) dopamine receptor (Homo sapiens, UniProt P35462, E90Q), sequence (P35462 as listed by the source E90Q): as the sequence (P35462 whole entry) above, with G9S, E90Q counted along it
D(3) dopamine receptor (Homo sapiens, UniProt P35462, E90A), sequence (P35462 as listed by the source E90A): as the sequence (P35462 whole entry) above, with G9S, E90A counted along it

| Compound | inhibition (D(2) dopamine receptor [1]) | Activity (D(2) dopamine receptor [2]) | IC50 (D(3) dopamine receptor [3]) | IC50 (D(2) dopamine receptor [4]) | Ratio IC50 (Homo sapiens [5]) | Ki (D(3) dopamine receptor [6]) | Ki (D(2) dopamine receptor [7]) | Ratio Ki (Homo sapiens [8]) | inhibition (D(2) dopamine receptor [16]) | further results |
| --- | --- | --- | --- | --- | --- | --- | --- | --- | --- | --- |
| CC(C)(C)c1nc(N2CCN(CCCCNC(=O)c3cc4ccccc4[nH]3)CC2)cc(C(F)(F)F)n1 | inactive | inactive | 5.6 nM | 418 nM | 75 | 11 nM | 913 nM | 83 | – | – |
| CN(C)Cc1cccc2nc(C(=O)NCCCCN3CCN(c4cc(C(F)(F)F)nc(C(C)(C)C)n4)CC3)cn12 | inactive | inactive | – | – | 9.7 | – | – | 11 | – | Ki (D(3) dopamine receptor [9]): 16 nM; Ki (D(2) dopamine receptor [10]): 245 nM; Ki (D(3) dopamine receptor [11]): 44 nM; Ki (D(2) dopamine receptor [12]): 176 nM; Ki (D(3) dopamine receptor [13]): 24 nM; Ki (D(3) dopamine receptor [14]): 12 nM; Ki (D(3) dopamine receptor [15]): 12 nM |
| CC(C)(C)c1nc(N2CCN(CCCCNC(=O)c3cc4cccnc4s3)CC2)cc(C(F)(F)F)n1 | – | – | – | – | – | 32 nM | 683 nM | 21 | – | – |
| O=C(NCCCCN1CCN(c2ccnc3ccccc23)CC1)c1cn2ccccc2n1 | inactive | inactive | 52 nM | 161 nM | 3.1 | 20 nM | – | 29 | 1.4% | – |
| COc1ccccc1N1CCN(CCCCNC(=O)c2cn3ccccc3n2)CC1 | inactive | inactive | 0.7 nM | 6.6 nM | 9.4 | 3.5 nM | 19 nM | 5.4 | 25% | Activity (D(2) dopamine receptor [17]): < 20%; IC50 (D(2) dopamine receptor [18]): 26 nM |
| O=C(NCCCCN1CCN(c2ncnc3ccccc23)CC1)c1cn2ccccc2n1 | inactive | inactive | 409 nM | 248 nM | 0.6 | – | – | 4.5 | 19% | – |
| CC(C)(C)c1nc(N2CCN(CCCCNC(=O)c3cn4nc(Cl)ccc4n3)CC2)cc(C(F)(F)F)n1 | inactive | inactive | – | 22 nM | – | – | – | – | – | Activity (D(2) dopamine receptor [17]): < 1% |
| CC(C)(C)c1nc(N2CCN(CCCCNC(=O)c3cn4ccncc4n3)CC2)cc(C(F)(F)F)n1 | inactive | inactive | 0.3 nM | 49 nM | 163 | – | – | 56 | – | Activity (D(2) dopamine receptor [17]): < 20%; inhibition (D(3) dopamine receptor [19]): < 30%; inhibition (D(2) dopamine receptor [20]): < 30%; inhibition (D(3) dopamine receptor [21]): 40% |
| CC(C)(C)c1nc(N2CCN(CCCCNC(=O)c3sc4ncccc4c3N)CC2)cc(C(F)(F)F)n1 | – | – | – | – | – | 35 nM | 481 nM | 14 | – | – |
| CC(C)(C)c1cc(N2CCN(CCCCNC(=O)c3cn4ccccc4n3)CC2)nc(C(C)(C)C)n1 | – | – | – | – | – | – | – | 19 | – | – |
| CC(C)(C)c1nc(N2CCN(CCCCNC(=O)c3cn4cccnc4n3)CC2)cc(C(F)(F)F)n1 | inactive | inactive | 0.4 nM | 37 nM | 93 | – | – | 36 | 9.2% | Activity (D(2) dopamine receptor [17]): < 1% |
| O=C(NCCCCN1CCN(c2ccccc2)CC1)c1cn2ccccc2n1 | – | – | – | – | – | 10 nM | 178 nM | 18 | – | – |
| Cc1cc(N2CCN(CCCCNC(=O)c3cn4ccccc4n3)CC2)nc(C(F)(F)F)n1 | – | – | – | – | – | 148 nM | 3650 nM | 25 | – | – |
| O=C(NCCCCN1CCN(c2ccc3ccccc3n2)CC1)c1cn2ccccc2n1 | – | – | – | – | – | 77 nM | 1560 nM | 20 | – | – |
| Cc1nc(N2CCN(CCCCNC(=O)c3cn4ccccc4n3)CC2)cc(C(F)(F)F)n1 | – | – | – | – | – | 2010 nM | 24900 nM | 12 | – | – |
| N#Cc1cc(N2CCN(CCCCNC(=O)c3cn4ccccc4n3)CC2)cc(C(F)(F)F)c1 | – | – | – | – | – | 6.4 nM | 191 nM | 30 | – | – |
| O=C(NCCCCN1CCN(c2cccc(C(F)(F)F)c2)CC1)c1cn2ccccc2n1 | inactive | inactive | 1.8 nM | 60 nM | 33 | 2.9 nM | 162 nM | 56 | 32% | – |
| CC(C)(C)c1nc(N2CCN(CCCCNC(=O)c3cn4ccccc4n3)CC2)cc(C(F)(F)F)n1 | inactive | inactive | 0.6 nM | – | 435 | – | – | – | -1.9% | Ki (D(3) dopamine receptor [9]): 8.4 nM; Ki (D(2) dopamine receptor [10]): 702 nM; Ki (D(3) dopamine receptor [11]): 40 nM; Ki (D(2) dopamine receptor [12]): 148 nM; Ki (D(3) dopamine receptor [13]): 12 nM; Ki (D(3) dopamine receptor [14]): 13 nM; Ki (D(3) dopamine receptor [15]): 20 nM; Activity (D(2) dopamine receptor [17]): 0%; inhibition (D(3) dopamine receptor [19]): < 30%; inhibition (D(2) dopamine receptor [20]): < 30%; inhibition (D(3) dopamine receptor [21]): 40% |
| CC(C)(C)c1cc(N2CCN(CCCCNC(=O)c3cn4ccccc4n3)CC2)cc(C(C)(C)C)c1 | – | – | – | – | – | 124 nM | 1300 nM | 11 | – | – |
| CC(C)(C)c1nc(N2CCN(CCCCNC(=O)[C@H]3CC[C@H](c4ccccc4)CC3)CC2)cc(C(F)(F)F)n1 | inactive | inactive | – | – | – | – | – | – | – | inhibition (D(3) dopamine receptor [19]): < 30%; inhibition (D(2) dopamine receptor [20]): < 30%; inhibition (D(3) dopamine receptor [21]): 40% |
| CC(C)(C)c1nc(N2CCN(CCCCNC(=O)c3nc4ccccc4[nH]3)CC2)cc(C(F)(F)F)n1 | inactive | inactive | 8.5 nM | 301 nM | 35 | 4.3 nM | 336 nM | 78 | 5.6% | Activity (D(2) dopamine receptor [17]): < 20%; IC50 (D(2) dopamine receptor [18]): 490 nM |
